Test results published in ChEMBL document CHEMBL3352173, “Optimization of pyrrolamide topoisomerase II inhibitors toward identification of an antibacterial clinical candidate (AZD5099)” (J Med Chem, 2014).
≈ marks a conversion by molar mass, not a printed value.

How the values were obtained:
[1] = Percentage unbound in human plasma; type: ADME, cell-free
[2] = Ratio of MIC for methicillin, quinolone-resistant Staphylococcus aureus to fraction unbound in human plasma; type: ADME
Staphylococcus aureus [3] = assay: Antimicrobial activity against methicillin-sensitive Staphylococcus aureus by broth microdilution/CLSI method; type: functional; conditions: Staphylococcus aureus; read-out: MIC
Escherichia coli [4] = assay: Antimicrobial activity against wild-type Escherichia coli Eco523 by broth microdilution/CLSI method; type: functional; conditions: Escherichia coli, Eco523; read-out: MIC
Moraxella catarrhalis = assay: Antimicrobial activity against Moraxella catarrhalis by broth microdilution/CLSI method; type: functional; conditions: Moraxella catarrhalis; read-out: MIC
[5] = Octanol-phosphate buffer distribution coefficient, log D of the compound at pH 7.4 by shake flask method; type: physicochemical
Streptococcus pneumoniae = assay: Antibacterial activity against Streptococcus pneumoniae by broth microdilution/CLSI method; type: functional; conditions: Streptococcus pneumoniae; read-out: MIC
DNA gyrase subunit B = DNA gyrase subunit B (Staphylococcus aureus, UniProt P0A0K8); assay: Inhibition of ATPase activity of Staphylococcus aureus GyrB
In short: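 IC50 was determined against S. aureus GyrB in the routine screening assay. The enzyme concentration limits resolution below 10 nM.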

Escherichia coli [6] = assay: Antimicrobial activity against Escherichia coli tolC- by broth microdilution/CLSI method; type: functional; conditions: Escherichia coli; read-out: MIC
Haemophilus influenzae = assay: Antimicrobial activity against Haemophilus influenzae by broth microdilution/CLSI method; type: functional; conditions: Haemophilus influenzae; read-out: MIC
[7] = Solubility of the compound; type: physicochemical
Streptococcus pyogenes = assay: Antimicrobial activity against Streptococcus pyogenes by broth microdilution/CLSI method; type: functional
Staphylococcus aureus [8] = assay: Antimicrobial activity against methicillin, quinolone-resistant Staphylococcus aureus by broth microdilution/CLSI method; type: functional; conditions: Staphylococcus aureus; read-out: MIC

DNA gyrase subunit B, sequence (P0A0K8 whole entry): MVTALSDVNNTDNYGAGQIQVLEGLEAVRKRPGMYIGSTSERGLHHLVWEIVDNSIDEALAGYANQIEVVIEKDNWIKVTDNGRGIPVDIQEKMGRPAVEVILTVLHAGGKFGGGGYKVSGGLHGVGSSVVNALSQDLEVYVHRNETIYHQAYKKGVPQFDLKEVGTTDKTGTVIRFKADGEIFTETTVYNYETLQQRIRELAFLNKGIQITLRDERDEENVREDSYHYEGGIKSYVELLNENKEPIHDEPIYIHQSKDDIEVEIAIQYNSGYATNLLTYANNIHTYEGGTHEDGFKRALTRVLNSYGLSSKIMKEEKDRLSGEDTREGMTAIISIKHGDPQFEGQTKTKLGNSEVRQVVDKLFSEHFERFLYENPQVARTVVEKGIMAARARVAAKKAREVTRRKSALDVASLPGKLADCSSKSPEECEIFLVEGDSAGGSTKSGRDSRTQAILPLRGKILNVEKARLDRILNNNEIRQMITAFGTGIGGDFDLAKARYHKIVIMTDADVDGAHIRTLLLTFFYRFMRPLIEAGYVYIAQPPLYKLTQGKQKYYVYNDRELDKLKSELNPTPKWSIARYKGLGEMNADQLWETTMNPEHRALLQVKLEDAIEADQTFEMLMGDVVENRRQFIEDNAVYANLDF

Row | Structure (SMILES) | fraction unbound [1] | Ratio [2] | MIC (Staphylococcus aureus [3]) | MIC (Escherichia coli [4]) | MIC (Moraxella catarrhalis) | logD [5] | MIC (Streptococcus pneumoniae) | IC50 (DNA gyrase subunit B) | MIC (Escherichia coli [6]) | MIC (Haemophilus influenzae) | solubility [7] | MIC (Streptococcus pyogenes) | MIC (Staphylococcus aureus [8])
1 | CO[C@H]1CN(c2nc(CO)c(C(=O)O)s2)CC[C@H]1NC(=O)c1[nH]c(C)c(Cl)c1Cl (racemic) | 0.029 | 17 | > 8 µg/mL | > 8 µg/mL | 1 µg/mL (≈ 2.16 µM) | -0.27 | 2 µg/mL (≈ 4.32 µM) | < 10 nM | 1 µg/mL (≈ 2.16 µM) | 8 µg/mL (≈ 17.3 µM) | – | – | –
2 | CO[C@H]1CN(c2nc(-c3nccn3C)c(C(=O)O)s2)CC[C@H]1NC(=O)c1[nH]c(C)c(Cl)c1Cl | 0.011 | 5.2 | < 0.06 µg/mL | 8 µg/mL (≈ 15.6 µM) | < 0.06 µg/mL | > 3 | < 0.06 µg/mL | < 10 nM | < 0.06 µg/mL | 0.25 µg/mL (≈ 0.487 µM) | 12 µM (≈ 6.16 µg/mL) | < 0.06 µg/mL | –
3 | Cc1[nH]c(C(=O)N[C@@H]2CCN(c3ncc(C(=O)O)s3)CC23OCCCO3)c(Cl)c1Cl | 0.03 | – | 2 µg/mL (≈ 4.21 µM) | > 64 µg/mL | 0.13 µg/mL (≈ 0.273 µM) | 0.4 | 0.063 µg/mL (≈ 0.133 µM) | < 10 nM | 1 µg/mL (≈ 2.1 µM) | 1 µg/mL (≈ 2.1 µM) | > 1000 µM | 0.063 µg/mL (≈ 0.133 µM) | 4 µg/mL (≈ 8.41 µM)
4 | CO[C@H]1CN(c2nc(C(=O)N3CCOCC3)c(C(=O)O)s2)CC[C@H]1NC(=O)c1[nH]c(C)c(Cl)c1Cl (racemic) | 0.14 | > 57 | 8 µg/mL (≈ 14.6 µM) | > 8 µg/mL | 2 µg/mL (≈ 3.66 µM) | -0.99 | 2 µg/mL (≈ 3.66 µM) | < 10 nM | 4 µg/mL (≈ 7.32 µM) | 8 µg/mL (≈ 14.6 µM) | 200 µM (≈ 109 µg/mL) | – | > 8 µg/mL
5 | CO[C@H]1CN(c2nc(-c3csc(N)n3)c(C(=O)O)s2)CC[C@H]1NC(=O)c1[nH]c(C)c(Cl)c1Cl | < 0.01 | < 6.3 | < 0.06 µg/mL | 4 µg/mL (≈ 7.53 µM) | < 0.06 µg/mL | 3 | < 0.06 µg/mL | < 9.8 nM | < 0.06 µg/mL | 0.5 µg/mL (≈ 0.941 µM) | < 1 µM | < 0.06 µg/mL | –
6 | C=C1COC2(CN(c3ncc(C(=O)O)s3)CC[C@H]2NC(=O)c2[nH]c(C)c(Cl)c2Cl)OC1 | 0.006 | – | 1 µg/mL (≈ 2.05 µM) | > 64 µg/mL | < 0.063 µg/mL | 0.82 | < 0.063 µg/mL | < 10 nM | 0.5 µg/mL (≈ 1.03 µM) | 2 µg/mL (≈ 4.1 µM) | > 1000 µM | < 0.063 µg/mL | 2 µg/mL (≈ 4.1 µM)
7 | Cc1[nH]c(C(=O)N[C@@H]2CCN(c3ncc(C(=O)O)s3)CC23OCCO3)c(Cl)c1Cl | 0.075 | – | 32 µg/mL (≈ 69.4 µM) | > 64 µg/mL | 1 µg/mL (≈ 2.17 µM) | -0.39 | 2 µg/mL (≈ 4.34 µM) | 15 nM | 1 µg/mL (≈ 2.17 µM) | 32 µg/mL (≈ 69.4 µM) | > 1000 µM | 2 µg/mL (≈ 4.34 µM) | 64 µg/mL (≈ 139 µM)
8 | CO[C@H]1CN(c2nc(-c3nccs3)c(C(=O)O)s2)CC[C@H]1NC(=O)c1[nH]c(C)c(Cl)c1Cl | < 0.01 | < 6.3 | < 0.06 µg/mL | 8 µg/mL (≈ 15.5 µM) | < 0.06 µg/mL | 3.6 | < 0.06 µg/mL | < 9.8 nM | 0.13 µg/mL (≈ 0.252 µM) | 0.13 µg/mL (≈ 0.252 µM) | 16 µM (≈ 8.26 µg/mL) | < 0.06 µg/mL | –
9 | CO[C@H]1CN(c2nc(-c3ccccn3)c(C(=O)O)s2)CC[C@H]1NC(=O)c1[nH]c(C)c(Cl)c1Cl | 0.003 | < 21 | < 0.06 µg/mL | 8 µg/mL (≈ 15.7 µM) | < 0.06 µg/mL | > 2.5 | < 0.06 µg/mL | < 9.8 nM | 0.13 µg/mL (≈ 0.255 µM) | 0.5 µg/mL (≈ 0.98 µM) | < 1 µM | < 0.06 µg/mL | –
10 | COCc1nc(N2CC[C@@H](NC(=O)c3[nH]c(C)c(Cl)c3Cl)[C@@H](OC)C2)sc1C(=O)O | 0.034 | 29 | 0.5 µg/mL (≈ 1.05 µM) | > 8 µg/mL | 0.063 µg/mL (≈ 0.132 µM) | 0.44 | 0.12 µg/mL (≈ 0.251 µM) | < 10 nM | 0.5 µg/mL (≈ 1.05 µM) | 0.35 µg/mL (≈ 0.733 µM) | > 1000 µM | – | 1 µg/mL (≈ 2.09 µM)
11 | CO[C@H]1CO[C@]2(CN(c3ncc(C(=O)O)s3)CC[C@H]2NC(=O)c2[nH]c(C)c(Cl)c2Cl)OC1 (relative stereo) | 0.053 | – | 4 µg/mL (≈ 7.91 µM) | > 64 µg/mL | 0.13 µg/mL (≈ 0.257 µM) | -0.18 | 0.063 µg/mL (≈ 0.125 µM) | < 10 nM | 1 µg/mL (≈ 1.98 µM) | 1 µg/mL (≈ 1.98 µM) | > 1000 µM | 0.063 µg/mL (≈ 0.125 µM) | 4 µg/mL (≈ 7.91 µM)
12 | CO[C@H]1CN(c2nc(C(=O)O)c(C(N)=O)s2)CC[C@H]1NC(=O)c1[nH]c(C)c(Cl)c1Cl (racemic) | 0.005 | 160 | > 8 µg/mL | > 8 µg/mL | 2 µg/mL (≈ 4.2 µM) | -0.63 | 1 µg/mL (≈ 2.1 µM) | < 10 nM | 1 µg/mL (≈ 2.1 µM) | > 8 µg/mL | – | – | –
13 | COC1(OC)CN(c2ncc(C(=O)O)s2)CC[C@H]1NC(=O)c1[nH]c(C)c(Cl)c1Cl | 0.018 | – | 2 µg/mL (≈ 4.32 µM) | > 64 µg/mL | 0.5 µg/mL (≈ 1.08 µM) | 0.24 | 0.13 µg/mL (≈ 0.281 µM) | 14 nM | 0.5 µg/mL (≈ 1.08 µM) | 1 µg/mL (≈ 2.16 µM) | > 1000 µM | 0.25 µg/mL (≈ 0.54 µM) | 2 µg/mL (≈ 4.32 µM)
14 | CO[C@H]1CN(c2nc(C(=O)N(C)C)c(C(=O)O)s2)CC[C@H]1NC(=O)c1[nH]c(C)c(Cl)c1Cl (racemic) | 0.13 | > 62 | 8 µg/mL (≈ 15.9 µM) | > 8 µg/mL | 2 µg/mL (≈ 3.97 µM) | -1 | 4 µg/mL (≈ 7.93 µM) | < 10 nM | 2 µg/mL (≈ 3.97 µM) | 8 µg/mL (≈ 15.9 µM) | > 1000 µM | – | > 8 µg/mL
15 | C#CCO[C@H]1CN(c2ncc(C(=O)O)s2)CC[C@H]1NC(=O)c1[nH]c(C)c(Cl)c1Cl | 0.03 | – | 0.25 µg/mL (≈ 0.547 µM) | > 8 µg/mL | 0.016 µg/mL (≈ 0.035 µM) | 0.44 | 0.016 µg/mL (≈ 0.035 µM) | < 10 nM | 0.13 µg/mL (≈ 0.284 µM) | 0.13 µg/mL (≈ 0.284 µM) | > 1000 µM | 0.016 µg/mL (≈ 0.035 µM) | 0.25 µg/mL (≈ 0.547 µM)
16 | CNC(=O)c1sc(N2CC[C@@H](NC(=O)c3[nH]c(C)c(Cl)c3Cl)[C@@H](OC)C2)nc1C(=O)O | < 0.01 | > 200 | – | > 64 µg/mL | – | – | > 32 µg/mL | < 10 nM | 2 µg/mL (≈ 4.08 µM) | – | > 1000 µM | – | 2 µg/mL (≈ 4.08 µM)
17 | Cc1[nH]c(C(=O)N[C@@H]2CCN(c3ncc(C(=O)O)s3)C[C@@H]2N=[N+]=[N-])c(Cl)c1Cl (racemic) | 0.038 | – | 0.13 µg/mL (≈ 0.293 µM) | 32 µg/mL (≈ 72 µM) | < 0.063 µg/mL | 0.53 | < 0.063 µg/mL | < 10 nM | < 0.063 µg/mL | < 0.063 µg/mL | > 1000 µM | < 0.063 µg/mL | 0.25 µg/mL (≈ 0.563 µM)
